# Shown are actives, neighbours in structure and some others; about 2.1% of the full set was active somewhere.
# ABCB1 block: blocks JC-1 efflux by human ABCB1 transporter; P08183; CCRF-Adr cells, flow cytometry; inhibition, % at 6.6 µM; hit rate 0.067% among 190,000; in the data active = inhibition above about 40%;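 also: 0% = vehicle and 100% = reference inhibitor; higher value means more JC-1 retained so stronger ABCB1 efflux block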
# Target sequence (P08183 whole entry, looked up): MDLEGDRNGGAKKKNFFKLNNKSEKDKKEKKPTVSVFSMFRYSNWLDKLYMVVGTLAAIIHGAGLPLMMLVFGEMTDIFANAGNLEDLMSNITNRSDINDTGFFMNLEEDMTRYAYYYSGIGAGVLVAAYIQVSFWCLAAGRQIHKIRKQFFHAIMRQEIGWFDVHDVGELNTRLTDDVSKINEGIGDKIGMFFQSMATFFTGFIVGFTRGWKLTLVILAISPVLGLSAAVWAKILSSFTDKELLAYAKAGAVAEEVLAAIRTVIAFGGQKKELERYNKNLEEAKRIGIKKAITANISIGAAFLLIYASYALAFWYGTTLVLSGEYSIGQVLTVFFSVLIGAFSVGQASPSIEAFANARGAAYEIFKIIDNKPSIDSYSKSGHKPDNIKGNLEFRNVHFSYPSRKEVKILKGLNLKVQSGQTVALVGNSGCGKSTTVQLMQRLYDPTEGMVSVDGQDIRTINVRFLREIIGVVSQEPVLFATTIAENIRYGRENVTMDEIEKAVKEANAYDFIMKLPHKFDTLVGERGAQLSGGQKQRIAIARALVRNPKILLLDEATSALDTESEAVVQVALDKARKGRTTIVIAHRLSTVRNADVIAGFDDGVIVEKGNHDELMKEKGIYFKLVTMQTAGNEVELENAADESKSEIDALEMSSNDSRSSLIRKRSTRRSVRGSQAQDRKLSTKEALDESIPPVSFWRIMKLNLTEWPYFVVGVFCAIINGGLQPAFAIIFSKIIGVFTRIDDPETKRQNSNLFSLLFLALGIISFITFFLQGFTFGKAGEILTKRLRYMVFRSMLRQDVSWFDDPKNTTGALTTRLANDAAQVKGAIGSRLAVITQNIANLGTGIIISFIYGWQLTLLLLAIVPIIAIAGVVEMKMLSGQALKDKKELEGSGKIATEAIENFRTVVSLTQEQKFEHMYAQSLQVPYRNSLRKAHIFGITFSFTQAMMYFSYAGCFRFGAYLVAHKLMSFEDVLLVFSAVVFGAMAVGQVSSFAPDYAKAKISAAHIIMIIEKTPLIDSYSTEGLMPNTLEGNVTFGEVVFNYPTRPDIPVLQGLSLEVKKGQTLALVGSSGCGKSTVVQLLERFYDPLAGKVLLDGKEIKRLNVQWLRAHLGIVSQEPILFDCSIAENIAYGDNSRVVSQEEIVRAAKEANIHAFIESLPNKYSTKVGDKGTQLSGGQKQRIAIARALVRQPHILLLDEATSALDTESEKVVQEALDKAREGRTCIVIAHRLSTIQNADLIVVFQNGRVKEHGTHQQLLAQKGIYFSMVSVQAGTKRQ
# b-catenin transl: modulators of beta-catenin nuclear translocation; HeLa beta-catenin nuclear translocation, immunofluorescence imaging; nuclear translocation activity, % at 5 µM; hit rate 0.3% among 190,000;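 active = nuclear translocation activity above 50% at 5 µM, with a well cell count of 50 or more; inconclusive = wells under 50 cells across six images, flagged as toxic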;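 also: per-cell ratio of nuclear to cytoplasmic median beta-catenin stain intensity; plate controls were DMSO negative control for no effect and GSK-3 inhibitor IX positive control for full effect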
#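 test system = HeLa cells, endogenous beta-catenin | dosing = single 5 µM dose plus 0.02–20 µM confirmation series | times = compound treatment 24 h, 37°C, 5% CO2 | technique = beta-catenin immunofluorescence imaging with DAPI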
# Autophagy mod: autophagy modulation, high-content screen | MEF GFP-LC3 puncta imaging; test concentration mostly 10 µM | calls only at 10 µM (by protocol) | hit rate 0.98% among 190,000;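 active = percentage of spot-positive cells more than 3 SD above its plate mean, without a fluorescence outlier flag or 80% toxicity; inconclusive = no clear call, values can overlap the other calls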;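 also: spot-positive cell cutoff set from DMSO-treated cells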
# MT stabilizer: microtubule stabilizers in HeLa cells; HeLa tubulin immunostaining HCS, 24 h; share of cells brighter than vehicle mean+2SD; % tubulin-high responders, % at 10 µM; hit rate 0.83% among 200,000; AID 2205;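 active = plate Z-score above 3 for both tubulin-high and condensed-nucleus cell shares, with cell loss under 80%, at 10 µM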;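 also: anti alpha tubulin signal scored within the nucleus-defined area of each cell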
# Arbovirus anti: antivirals against arbovirus infection; inhibition, % at 10 µM; hit rate 0.37% among 200,000; arbovirus infection cell-based antiviral screen; in the data active = inhibition above about 30%
# ABCG2 inh: blocks JC-1 efflux by human ABCG2 transporter; AID 1325; Q9UNQ0; hit rate 0.1% among 190,000; IgMXP3 cells, flow cytometry; inhibition, % at 6.6 µM;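 active = inhibition above 80%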;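 also: 0% = DMSO and 100% = nicardipine control wells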
#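 material = IgMXP3 (ABCG2) plus far-red-tagged CCRF-Adr (ABCB1) cells | amount = 3 million cells/mL, equal mix of both lines | also added = JC-1 transporter substrate | dosing = one concentration, 6.6 µM final | schedule = 10 min at 25 °C | measured by = flow cytometric JC-1 green MFI at 530 nm | read-out basis = percent efflux inhibition, scaled nicardipine 100% to DMSO 0%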
# ABCB1 confirm: inhibits human ABCB1 efflux, confirmed at single point. AID 1451. CCRF-Adr cells, JC-1 efflux, flow cytometry. shares compounds with ABCG2 inh. inhibition, % at 6.6 µM. hit rate 7% among 270;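 active = inhibition of pump activity above 50%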;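 also: 0% = DMSO and 100% = nicardipine full pump inhibition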
# ABCG2 confirm: inhibits human ABCG2 efflux, confirmed at single point. shares compounds with ABCG2 inh. IgMXP3 cells, JC-1 efflux, flow cytometry. inhibition, % at 6.6 µM. hit rate 6% among 270. AID 1453;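 active = inhibition above 50%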;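 also: 0% = DMSO wells and 100% = nicardipine pump inhibitor wells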
# IgMXP3 autofluor: counter-screen for ABCG2 inhibitors: compound fluorescence in IgMXP3 cells; shares compounds with ABCG2 inh; compound autofluorescence 488/530 nm, flow; stronger effect = higher value; fluorescence at 6.6 µM; hit rate 30% among 270;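 active = fluorescence in ABCG2-expressing cells above the plate's control-well mean plus 3 SD, cut at about 15 in these data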;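 also: median cell fluorescence with compound minus that of DMSO-treated control cells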
# CCRF-Adr fluor: CCRF-Adr autofluorescence flag for ABCB1 confirmation | CCRF-Adr cells, compound autofluorescence 488/530 nm, flow cytometry; stronger effect = higher value | hit rate 30% among 270 | AID 1483 | shares compounds with ABCG2 inh | fluorescence at 6.6 µM;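 active = fluorescence beyond the plate control mean plus 3 SD, with a fluorescence-to-maximum score over 2, cut at about 25 in these data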
# Numbers without * were called inactive; i = inactive; ? = inconclusive; nt = not tested or not shown; + = active, no number.
SMILES,ABCB1 block,b-catenin transl,Autophagy mod,MT stabilizer,Arbovirus anti,ABCG2 inh,ABCB1 confirm,ABCG2 confirm,IgMXP3 autofluor,CCRF-Adr fluor
CCN1C(=O)/C(=C/c2cc(C)n(C)c2C)SC1=Nc1ccc(OC)cc1,1,nt,i,4,-6,32,nt,nt,nt,nt
CCCOc1ccc(Cn2cnc3ccccc32)cc1,0,nt,i,3,20,5,nt,nt,nt,nt
Cn1c(CCCOc2ccc(Cl)cc2Cl)nnc1SCC(=O)Nc1cccc(F)c1,3,1,i,5,6,111*,4,16,-1.7,-1.2
CCC1Sc2ccccc2N(CC(=O)NCc2ccc3c(c2)OCO3)C1=O (stereo not given),0,-2,i,3,-2,1,nt,nt,nt,nt
CCCOC(=O)c1[nH]c2c(c1C)C(=O)CC(c1ccc(OC)c(OC)c1)C2 (stereo not given),2,-4,i,3,-3,29,nt,nt,nt,nt
COCc1cc(=O)[nH]c(Nc2nc(C)c3cc(OC)ccc3n2)n1,1,nt,i,1,-3,30,nt,nt,nt,nt
O=[N+]([O-])c1ccc(Sc2nc3ccccc3o2)c([N+](=O)[O-])c1,1,nt,i,1,-30,28,nt,nt,nt,nt
COc1cccc(N/C(=N/C(=S)Nc2ccc(C)cc2C)Nc2nc(C)cc(C)n2)c1,nt,0,nt,nt,nt,nt,nt,nt,nt,nt
CC(NC(=O)COC(=O)Cc1ccsc1)C1CC2CCC1C2 (stereo not given),35,nt,i,2,5,132*,7,4,-2.1,-4.7
COc1ccc(C2C3=C(CCCC3=O)Nc3ccc4ncccc4c32)cc1OC (stereo not given),63*,-1,i,1,4,0,5,16,0.96,10
O=C(c1ccco1)N1CCN(c2ncnc3c2nnn3Cc2ccccc2Cl)CC1,3,0,i,1,11,8,nt,nt,nt,nt
COC(=O)COc1ccc(S(=O)(=O)Nc2ccc(NC(C)=O)cc2)cc1C,0,0,i,3,4,3,nt,nt,nt,nt
N/C(=N\OC(=O)CCN1C(=O)c2ccccc2C1=O)c1ccccn1,0,0,i,3,2,10,nt,nt,nt,nt
O=C(CCc1ccc(S(=O)(=O)N2CCCCC2)cc1)c1nnc(-c2ccccc2)o1,0,nt,i,2,9,10,nt,nt,nt,nt
Cc1c(C(=O)Nc2cccc(Cl)c2)c2ccccn2c1CCc1ccncc1,66*,-1,+,4,18,99*,56*,42,-1.5,-3.7
COc1ccc(CNc2nc(-c3cccnc3)nn2C(=O)c2cccs2)cc1,6,-1,i,5,0,88*,11,35,-0.74,0.01
CCOC(=O)c1ccc(NC(=O)COC)cc1,0,nt,i,2,-1,0,nt,nt,nt,nt
CC1=NN(c2ccc([N+](=O)[O-])cc2)C(=O)/C1=C\N(C)C,6,-1,i,3,0,80,10,38,-0.09,-0.59
O=C(c1ccco1)N1CCN(c2nc(C(F)(F)F)nc3c2nnn3Cc2ccccc2)CC1,15,-2,i,3,-10,64,23,27,73*,37*
CN1CCCCc2c1nc1ccccc1c2N (tested in a mixture with another compound),0,-2,i,6,-1,1,nt,nt,nt,nt
CCn1c(C)nc2cc(N)ccc21,nt,0,nt,nt,nt,nt,nt,nt,nt,nt
O=[N+]([O-])c1cc(Cl)ccc1NCCNS(=O)(=O)c1ccccc1,3,0,i,5,-1,119*,7,18,2.3,32*
Cc1ccc(-c2csc3nc(SCC(=O)N(C)C)n(Cc4ccccc4)c(=O)c23)cc1,28,-2,i,8,15,121*,18,20,-0.44,-0.99
COc1ccc(CCNCC2C(Oc3ccc(Cl)cc3)C(=O)N2c2ccccc2C)cc1OC (stereo not given),53*,0,i,5,4,19,31,37,5.1,5.8
CN(C)c1ccc(/C=C2\SC(=S)N(Nc3ncc(C(F)(F)F)cc3Cl)C2=O)cc1,187*,3,+,10,-9,+,-171,-39,228*,391*
SMILES,ABCB1 block,b-catenin transl,Autophagy mod,MT stabilizer,Arbovirus anti,ABCG2 inh,ABCB1 confirm,ABCG2 confirm,IgMXP3 autofluor,CCRF-Adr fluor
O=C1NC(CCc2ccccc2)C(=O)N1Cc1cccc2ccccc12 (stereo not given),90*,0,i,4,-2,159*,0,-1,-0.29,-2.7
CCOc1ccc(-c2nc(N)ncc2Oc2ccc(OC)cc2)c(O)c1,nt,-5,nt,nt,nt,nt,nt,nt,nt,nt
CCCCCCc1cc2cc(-c3nnc(-c4ccccc4O)o3)c(=O)oc2cc1O,48*,-4,+,4,22,79,15,11,116*,111*
CCOCCCNc1nc2c(C)cccn2c(=O)c1/C=C1\SC(=S)N(CC(C)C)C1=O,48*,1,+,2,-1,141*,7,40,44*,211*
CCOc1ccc(OCc2cccc(C(=O)N/N=C/c3cccnc3)c2)cc1,2,-1,i,1,-8,87*,-2,22,4.2,3.2
Cc1ccc(S(=O)(=O)N(C)C)cc1NC(=O)c1cncc(Br)c1,1,3,i,1,11,5,nt,nt,nt,nt
CCc1ccc(NC(=O)CSc2nc3ccccc3c(=O)n2CCCC(=O)N2CCCC2)cc1,71*,nt,i,27*,-1,70,24,44,-3.4,-5.6
CN(CCn1ccnc1)Cc1cn(-c2ccccc2)nc1-c1ccc2c(c1)OCO2,2,-1,i,4,9,15,nt,nt,nt,nt
CCOC(=O)c1c(NC(=O)CSc2ncccn2)sc2c1CCN(Cc1ccccc1)C2,48*,-2,i,1,5,67,67*,20,47*,109*
Cc1ccc(-c2c(C(=O)NCc3ccc(F)cc3)oc(=O)c3ccccc23)cc1,27,-6,i,2,12,83*,9,27,5.3,9.9
O=C(COC(=O)/C=C/c1ccccc1)Nc1cc(C(F)(F)F)ccc1N1CCOCC1,0,2,i,3,-1,18,nt,nt,nt,nt
